Data published in ChEMBL document CHEMBL4145598, “Discovery and Development of 8-Substituted Cycloberberine Derivatives as Novel Antibacterial Agents against MRSA” (ACS Med Chem Lett, 2018).
Calls of active or inactive are those of the source. The rule behind the calls is not given here.

Experiments:
Staphylococcus aureus [1] = assay: Antimicrobial activity against methicillin-sensitive Staphylococcus aureus isolate 13-20 after 18 hrs by agar dilution assay; assay type: functional; details: isolate 13-20, 18 h
Staphylococcus aureus [2] = assay: Antimicrobial activity against methicillin-resistant Staphylococcus aureus ATCC-BAA-1708 after 18 hrs by agar dilution assay; assay type: functional; details: ATCC-BAA-1708, 18 h
Summary of the method: (§1)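 Drug-resistant S. aureus (MRSA/VISA) panel. It includes ATCC reference strains and clinical isolates from patients in Chinese hospitals. MIC was determined by standard methods and reported in μg/mL, with levofloxacin as the reference drug.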

Staphylococcus aureus [3] = assay: Antimicrobial activity against methicillin-sensitive Staphylococcus aureus isolate 13-19 after 18 hrs by agar dilution assay; assay type: functional; details: isolate 13-19, 18 h
Staphylococcus aureus [4] = assay: Antimicrobial activity against methicillin-sensitive Staphylococcus aureus ATCC 29213 after 18 hrs by agar dilution assay; assay type: functional; details: ATCC 29213, 18 h
Staphylococcus aureus [5] = assay: Antimicrobial activity against vancomycin-intermediate Staphylococcus aureus ATCC 700698 after 18 hrs by agar dilution assay; assay type: functional; details: ATCC 700698, 18 h
Summary of the method: (§2)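 MICs in μg/mL against drug-resistant S. aureus (MRSA/VISA) by standard methods, with levofloxacin as the reference drug. ATCC strains were used.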

Staphylococcus aureus [6] = assay: Antimicrobial activity against methicillin-sensitive Staphylococcus aureus isolate 15 after 18 hrs by agar dilution assay; assay type: functional; details: isolate 15, 18 h
Staphylococcus aureus [7] = assay: Antimicrobial activity against methicillin-resistant Staphylococcus aureus isolate 12-13 after 18 hrs by agar dilution assay; assay type: functional; details: isolate 12-13, 18 h; summary of the method: as §1
[8] = Cytotoxicity against human A549 cells assessed as decrease in cell viability after 24 hrs by MTT assay; assay type: cell-based
Summary of the method: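 A549 cells were treated with compound at a series of concentrations for 24 h, and viability was read by MTT assay. Controls received 0.4% (v/v) DMSO. CC50 is given in μg/mL.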

Staphylococcus aureus [9] = assay: Antimicrobial activity against methicillin-sensitive Staphylococcus aureus isolate 13-21 after 18 hrs by agar dilution assay; assay type: functional; details: isolate 13-21, 18 h
Staphylococcus aureus [10] = assay: Antimicrobial activity against methicillin-resistant Staphylococcus aureus ATCC 33591 after 18 hrs by agar dilution assay; assay type: functional; details: ATCC 33591, 18 h; summary of the method: as §1
[11] = tested on: Staphylococcus epidermidis; assay: Antimicrobial activity against methicillin-sensitive Staphylococcus epidermidis isolate 13-1 after 18 hrs by agar dilution assay; assay type: functional; details: isolate 13-1, 18 h
Staphylococcus aureus [12] = assay: Antimicrobial activity against methicillin-resistant Staphylococcus aureus isolate 12-8 after 18 hrs by agar dilution assay; assay type: functional; details: isolate 12-8, 18 h; summary of the method: as §1
Staphylococcus aureus [13] = assay: Antimicrobial activity against vancomycin-intermediate Staphylococcus aureus ATCC 700699 after 18 hrs by agar dilution assay; assay type: functional; details: ATCC 700699, 18 h; summary of the method: as §2
[14] = tested on: Staphylococcus epidermidis; assay: Antimicrobial activity against methicillin-sensitive Staphylococcus epidermidis ATCC 12228 after 18 hrs by agar dilution assay; assay type: functional; details: ATCC 12228, 18 h
[15] = tested on: Staphylococcus saprophyticus; assay: Antimicrobial activity against Staphylococcus saprophyticus ATCC 15305 after 18 hrs by agar dilution assay; assay type: functional; details: ATCC 15305, 18 h
Staphylococcus hominis = assay: Antimicrobial activity against Staphylococcus hominis ATCC 35982 after 18 hrs by agar dilution assay; assay type: functional; details: ATCC 35982, 18 h
Staphylococcus aureus [16] = assay: Antimicrobial activity against methicillin-sensitive Staphylococcus aureus isolate 13-17 after 18 hrs by agar dilution assay; assay type: functional; details: isolate 13-17, 18 h
Staphylococcus aureus [17] = assay: Antimicrobial activity against methicillin-resistant Staphylococcus aureus isolate 12-16 after 18 hrs by agar dilution assay; assay type: functional; details: isolate 12-16, 18 h; summary of the method: as §1
Staphylococcus aureus [18] = assay: Antimicrobial activity against methicillin-resistant Staphylococcus aureus isolate 13-23 after 18 hrs by agar dilution assay; assay type: functional; details: isolate 13-23, 18 h; summary of the method: as §1
Staphylococcus aureus [19] = assay: Antimicrobial activity against methicillin-resistant Staphylococcus aureus isolate 12-3 after 18 hrs by agar dilution assay; assay type: functional; details: isolate 12-3, 18 h; summary of the method: as §1
Staphylococcus aureus [20] = assay: Antimicrobial activity against methicillin-resistant Staphylococcus aureus isolate 13-18 after 18 hrs by agar dilution assay; assay type: functional; details: isolate 13-18, 18 h; summary of the method: as §1
[21] = Stability in Sprague-Dawley rat blood assessed as parent compound remaining at […] after 420 mins by LC-MS/MS analysis; assay type: ADME, tissue-based; details: read-out: Stability
DNA = assay: Binding affinity to Escherichia coli DH5-alpha supercoiled pET-32a DNA assessed as conversion of closed circular form to open circular form of DNA at 61.5 to 492 ug/ml after 4 hrs by agarose gel electrophoresis; assay type: nucleic-acid assay
Summary of the method: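 Supercoiled pET-32a plasmid DNA was incubated with compound at increasing concentrations for 4 h at 37 °C under physiological conditions. DNA forms were resolved by agarose gel electrophoresis.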

Structure (SMILES) | MIC (Staphylococcus aureus [1]) [µg/mL] | MIC (Staphylococcus aureus [2]) [µg/mL] | MIC (Staphylococcus aureus [3]) [µg/mL] | MIC (Staphylococcus aureus [4]) [µg/mL] | MIC (Staphylococcus aureus [5]) [µg/mL] | MIC (Staphylococcus aureus [6]) [µg/mL] | MIC (Staphylococcus aureus [7]) [µg/mL] | MIC (Staphylococcus aureus [9]) [µg/mL] | MIC (Staphylococcus aureus [10]) [µg/mL] | MIC [11] [µg/mL] | MIC (Staphylococcus aureus [12]) [µg/mL] | MIC (Staphylococcus aureus [13]) [µg/mL] | MIC [14] [µg/mL] | MIC [15] [µg/mL] | MIC (Staphylococcus hominis) [µg/mL] | MIC (Staphylococcus aureus [16]) [µg/mL] | MIC (Staphylococcus aureus [17]) [µg/mL] | MIC (Staphylococcus aureus [18]) [µg/mL] | MIC (Staphylococcus aureus [19]) [µg/mL] | MIC (Staphylococcus aureus [20]) [µg/mL] | other results
COc1ccc2c(c[n+]3c4c2ccc2c5c(cc(c24)CC3)OCO5)c1OC(C)=O.[Cl-] | 2 | 8 | 8 | 1 | 16 | 2 | 4 | 4 | 4 | 2 | 8 | 32 | 1 | 4 | 2 | 1 | 2 | 2 | 4 | 1 | CC50 at 24 h [8]: > 33.6 µg/mL
COc1ccc2c(c[n+]3c4c2ccc2c5c(cc(c24)CC3)OCO5)c1NC(=O)c1csnn1.[Cl-] | 2 | 2 | 2 | 2 | 16 | 4 | 4 | 2 | 2 | 2 | 2 | 8 | 4 | 4 | 2 | 2 | 2 | 2 | 2 | 2 | remaining at 7 h [21]: 57.2%; CC50 at 24 h [8]: 16.1 µg/mL; Activity (DNA): Active
COc1ccc2c(c[n+]3c4c2ccc2c5c(cc(c24)CC3)OCO5)c1N.[Cl-] | 4 | 4 | 8 | 4 | 64 | 4 | 4 | 8 | 4 | 8 | 4 | 4 | 8 | 8 | 8 | 4 | 4 | 8 | 8 | 8 | –
C[C@H]1COc2c(N3CCN(C)CC3)c(F)cc3c(=O)c(C(=O)O)cn1c23.C[C@H]1COc2c(N3CCN(C)CC3)c(F)cc3c(=O)c(C(=O)O)cn1c23.O [LEVOFLOXACIN] | 0.125 | 16 | 0.5 | 0.06 | 32 | 0.125 | 32 | 0.25 | 0.125 | 0.125 | 32 | 2 | 0.06 | 0.5 | 0.125 | 0.125 | 32 | 32 | 32 | 32 | –
COc1ccc2c(c[n+]3c4c2ccc2c5c(cc(c24)CC3)OCO5)c1OCC(=O)c1ccccc1OC(F)(F)F.[Br-] | 8 | 32 | 8 | 8 | > 64 | 16 | 4 | 8 | 8 | 16 | 8 | > 64 | 4 | 4 | 4 | 8 | 4 | 8 | 16 | 8 | –
